Screening data (PubChem BioAssay)
Hits are enriched below; roughly 2.7% of the tested compounds scored in any of these assays.
Rpn11 block – blocks the human proteasome subunit Rpn11 | human 26S proteasome, Ub4-pepOG fluorescence polarization; 20S core pre-blocked with epoxomicin | inhibition, % at 20 µM | hit rate 0.59% among 360,000;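 active means inhibition at 20 µM, scaled to each plate's controls, above about 33%, limit read from the data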
TPT1 inhibitor – C. albicans TPT1 enzyme inhibition. recombinant caTPT1, FP RNA substrate dephosphorylation. inhibition, % at 5 µM. hit rate 0.81% among 300,000. AID 1962;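 active means inhibition above the mean of all tested compounds plus 3 SD, set per screening campaign, cut at about 24% in these data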
HNF4A DNA FP – change in binding of human HNF4 alpha to DNA; activity change, % at 10 µM; hit rate 0.3% among 360,000; HNF4a-FITC DNA binding, fluorescence polarization, 1 h; P41235; AID 1224865; in the data active means activity change above about 30%, passing the limit was not always enough
PP1 counter – blocks human PP1-alpha phosphatase, a PP5 counter-screen. P62136. purified PP1alpha, OMFP fluorescence. inhibition, % at 6.7 µM. hit rate 0.9% among 320,000;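 active means inhibition above the mean inhibition of all tested compounds plus 3 SD, computed separately for each screening campaign, cut at about 15% in these data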
Target sequence (P62136 whole entry, looked up): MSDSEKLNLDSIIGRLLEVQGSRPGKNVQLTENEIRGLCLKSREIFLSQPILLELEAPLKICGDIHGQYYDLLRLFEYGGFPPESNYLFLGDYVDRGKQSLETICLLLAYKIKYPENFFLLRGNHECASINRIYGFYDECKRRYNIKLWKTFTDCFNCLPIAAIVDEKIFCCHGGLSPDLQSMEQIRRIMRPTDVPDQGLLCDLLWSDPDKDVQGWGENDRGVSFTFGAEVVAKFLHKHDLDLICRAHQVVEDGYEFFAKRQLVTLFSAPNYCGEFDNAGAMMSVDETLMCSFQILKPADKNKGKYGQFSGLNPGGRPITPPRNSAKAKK
NadD inh – blocks S. aureus nicotinate mononucleotide adenylyltransferase. hit rate 0.78% among 360,000. AID 602399. inhibition, % at 20 µM. purified NadD enzyme, colorimetric absorbance read-out; in the data active means inhibition above about 26%
CSN inh – inhibitors of human CSN-mediated cullin deneddylation; Q92905; Purified CSN, SCF-Nedd8-OG deneddylation, fluorescence polarization; inhibition, % at 12.5 µM; AID 651999; hit rate 0.38% among 360,000;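 active means pattern-corrected inhibition above about 35%, with an unprinted fluorescence ratio check between 0.5 and 1.5, limit read from the data, passing the limit was not always enough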
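Assay system: purified human Csn5 enzyme expressed in HEK293T cells; measure: % inhibition; also added: SCFSkp2-Nedd8OG substrate at 10 nM final; technique: fluorescence polarization; times: reaction 90 min, room temperature; medium: Tris buffer pH 7.5, NaCl, DTT, Tween-20, trehalose, ovalbumin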
caTPT1 confirm – confirmation of Candida albicans TPT1 inhibitors | recombinant caTPT1, fluorescence polarization, RNase T1 coupled | hit rate 74% among 2,400 | shares compounds with TPT1 inhibitor | inhibition, % at 5 µM | AID 2149;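 active means inhibition above the primary screen limit, the mean inhibition of all tested compounds plus 3 SD, cut at about 25% in these data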
RNase T1 inh – counter-screen for TPT1 inhibitors: inhibitors of Aspergillus oryzae RNase T1; hit rate 83% among 2,400; inhibition, % at 5 µM; AID 2153; RNase T1 cleavage, fluorescence polarization, 1536-well; shares compounds with TPT1 inhibitor;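 active means inhibition above the solvent-only control well mean plus 3 SD, limit set per screening run, cut at about 23% in these data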;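 further: inhibitors block cleavage so intact labeled substrate keeps polarization high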
Target sequence (P00651 whole entry, looked up): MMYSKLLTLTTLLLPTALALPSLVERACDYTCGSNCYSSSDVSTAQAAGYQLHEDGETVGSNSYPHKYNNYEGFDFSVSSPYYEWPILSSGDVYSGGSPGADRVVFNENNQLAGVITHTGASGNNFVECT
PP1 inh confirm – human PP1 phosphatase inhibition, confirmation; shares compounds with PP1 counter; purified PP1alpha, OMFP substrate fluorescence; inhibition, % at 6.7 µM; hit rate 52% among 1,900; AID 2358;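 active means mean PP1 inhibition above a set limit taken from the earlier primary screen, cut at about 15% in these data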
PP5 counter – inhibits human PP5 phosphatase in PP1 counter-screen | shares compounds with PP1 counter | purified PP5c, OMFP fluorescence | inhibition, % at 6.7 µM | hit rate 4% among 1,900;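 active means mean PP5 inhibition over triplicate wells above about 9.5% taken from the earlier PP1 screen, limit read from the data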
Rpn11 inh conf – Rpn11 inhibition confirmation, single concentration; shares compounds with Rpn11 block; purified human 26S proteasome, Ub4-pepOG fluorescence polarization; proteasome pretreated with epoxomicin; inhibition, % at 20 µM; hit rate 29% among 1,900; AID 602318
MMP-2 counter-1 – counter-screen for RPN11 inhibitors: inhibition of human MMP-2; shares compounds with Rpn11 block; hit rate 4% among 1,900; inhibition, % at 20 µM; recombinant MMP-2, FRET peptide cleavage fluorescence;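 further: human MMP-2 activated beforehand with APMA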
Thrombin FP – thrombin (bovine) inhibition counter-screen. shares compounds with Rpn11 block. inhibition, % at 20 µM. hit rate 13% among 1,900. bovine thrombin cleavage of Ub4-pepOG, fluorescence polarization;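 active means mean inhibition at least 40% at 20 µM, or signal 3 deviations below plate average, so some actives read negative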
NadD conf – confirmation of Staphylococcus aureus NadD inhibitors; AID 624309; inhibition, % at 20 µM; purified S. aureus NadD, colorimetric enzyme assay; shares compounds with NadD inh; hit rate 13% among 2,000; in the data active means inhibition mostly above about 42%, no sharp cut-off; inactive means mostly below about 42%
CSN5 deneddyl – Csn5 (human) deneddylation inhibition, single-concentration validation | inhibition, % at 16.6 µM | shares compounds with CSN inh | AID 720654 | Csn5 deneddylation of SCF-Nedd8OG, fluorescence polarization, 90 min | hit rate 62% among 540; in the data active means inhibition above about 50%
MMP-2 counter-2 – blocks human MMP-2 in a CSN deneddylation counter-screen. hit rate 33% among 540. recombinant MMP-2, FRET substrate fluorescence, 60 min. shares compounds with CSN inh. inhibition, % at 16.6 µM. AID 720655;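 active means corrected plate-normalized z-score of 5 or more, or -5 or less, or inhibition of 15% or more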
Thrombin counter – blocks bovine thrombin in a CSN deneddylation counter-screen | hit rate 49% among 540 | bovine thrombin cleavage of Ub4-pepOG, fluorescence polarization | shares compounds with CSN inh | inhibition, % at 16.6 µM;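 active means inhibition at or above a set limit, with a fluorescence interference ratio between 0.5 and a set maximum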
HNF4a DNA conf – change in binding of human HNF4 alpha to DNA, retest. AID 1224897. HNF4A-FITC DNA binding, fluorescence polarization, 1 h. hit rate 99% among 210. activity change, % at 12.5 µM. shares compounds with HNF4A DNA FP; call rule not given here
Large screens that a line does not name were inactive (follow-up assays come after a bar, where shown). Unless noted, no stated cut-off is given here; in the data, active means inhibition above about 40%; inactive means the rest.

COc1ccc(-c2nnc(C)c3nocc23)cc1	Rpn11 block 89, TPT1 inhibitor 67, HNF4A DNA FP 56 | caTPT1 confirm 60 | RNase T1 inh 69 | Rpn11 inh conf 48 | MMP-2 counter-1 inactive | Thrombin FP inactive | HNF4a DNA conf 63
O=C(C1CCC(=O)N(C2CC2)C1)N1CCC(Oc2ccccc2F)CC1 (centres undefined)	none
COc1ccc(NC(=S)NNc2ccc([N+](=O)[O-])cc2S(=O)(=O)Nc2ccc(C)cc2C)cc1	none
Oc1ccc(/C=C/c2ccc3cccc(O)c3n2)cc1Br	TPT1 inhibitor 48, HNF4A DNA FP 44 (not shown: Rpn11 block) | caTPT1 confirm 63 | RNase T1 inh 70 | HNF4a DNA conf 76
CCOc1cc(/C=C2\N=C3CCCCCN3C2=O)ccc1O	TPT1 inhibitor 43, HNF4A DNA FP 49, CSN inh 58 (not shown: Rpn11 block) | caTPT1 confirm 58 | RNase T1 inh 60 | HNF4a DNA conf 71
C[C@@H](CN1C2=NC[C@H](C)N2C[C@H]1Cc1ccc(O)cc1)NC(=O)CCC1CCCCC1	none
C(=N\Nc1nc2ccccc2[nH]1)/c1c[nH]c2ccccc12	none
Nc1cc(=O)[nH]c(SCC(=O)Nc2ccc([N+](=O)[O-])cc2)n1	none
O=C(NCCc1ccc(F)cc1)c1ccc(Cl)c(S(=O)(=O)N2CCOCC2)c1	none (no result: TPT1 inhibitor)
COc1ccc(C2NN=C(c3c[nH]c4ccccc34)C2O)cc1 (centres undefined)	Rpn11 block 94, TPT1 inhibitor 73, HNF4A DNA FP 57 | caTPT1 confirm 65 | RNase T1 inh 78 | HNF4a DNA conf 89
Cn1cccc1/C=C1\SC(=S)N(CC(=O)O)C1=O	TPT1 inhibitor 108, HNF4A DNA FP 80, CSN inh 49 (not shown: Rpn11 block) | caTPT1 confirm 115 | RNase T1 inh 129 | HNF4a DNA conf 117
CCOc1ccc2cc(/C=C/C(=O)c3ccco3)c(Cl)nc2c1	TPT1 inhibitor 37, HNF4A DNA FP 34 (not shown: Rpn11 block) | caTPT1 confirm 57 | RNase T1 inh 68 | HNF4a DNA conf 36
COC(=O)C1CN(C(=O)C(C)Oc2ccc(C)c(C)c2)c2ccccc2O1 (centres undefined)	none
N#CCC(=O)N/N=C/c1ccc(N2N=C(c3ccccc3)CC2c2ccccc2)cc1 (centres undefined)	TPT1 inhibitor 51, HNF4A DNA FP 50, PP1 counter 25, NadD inh 49, CSN inh 39 (not shown: Rpn11 block) | caTPT1 confirm 67 | RNase T1 inh 78 | PP1 inh confirm 17 | PP5 counter inactive | NadD conf inactive | HNF4a DNA conf 35
COc1ccc(C(=O)/C=C/c2cn(CC(O)CN3CCOCC3)c3ccccc23)cc1 (centres undefined)	TPT1 inhibitor 51, HNF4A DNA FP 42 (not shown: Rpn11 block) | caTPT1 confirm 45 | RNase T1 inh 57 | HNF4a DNA conf 75
Cc1ccc(N2CN(Cc3cccnc3)CNC2=S)c(C)c1	none
Cc1onc(-c2ccccc2)c1C(=O)Nc1sccc1C#N	TPT1 inhibitor 83, HNF4A DNA FP 44 (not shown: Rpn11 block) | caTPT1 confirm 91 | RNase T1 inh 99 | HNF4a DNA conf 65
O=C1N/C(=N\S(=O)(=O)Cc2ccccc2)S/C1=C/c1cccc([N+](=O)[O-])c1	none
COc1cc([C@@H]2[C@H]3CNCC=C3C(C#N)=C(N)C2(C#N)C#N)ccc1OC(C)C	TPT1 inhibitor 34, HNF4A DNA FP 48 (not shown: Rpn11 block) | caTPT1 confirm 24 | RNase T1 inh 36 | HNF4a DNA conf 56
O=C(c1cccc(N2C(=O)C3C4C=CC(C4)C3C2=O)c1)N1CCN(c2ccccc2Cl)CC1 (centres undefined)	none
Nc1ccccc1C(=O)NC(=O)Nc1ccc(Oc2ncc(Br)cn2)c(Cl)c1	none (no result: TPT1 inhibitor, PP1 counter)
CC(C)n1c(SCC(=O)NC2CCCCC2)nnc1-c1ccco1	none
CCOC(=O)/C(C#N)=C/C=C1\C=Cc2ccccc2N1CC	TPT1 inhibitor 79, HNF4A DNA FP 94, CSN inh 44 (not shown: Rpn11 block) | caTPT1 confirm 83 | RNase T1 inh 93 | CSN5 deneddyl 99 | MMP-2 counter-2 inactive | Thrombin counter 55 | HNF4a DNA conf 101
O=C(Nc1ccc(S(=O)(=O)Nc2nccs2)cc1)c1ccc(N2C(=O)c3ccccc3C2=O)cc1	Rpn11 block 68, TPT1 inhibitor 41, HNF4A DNA FP 53, PP1 counter 28, NadD inh 62, CSN inh 67 | caTPT1 confirm 65 | RNase T1 inh 77 | PP1 inh confirm inactive | PP5 counter inactive | Rpn11 inh conf 91 | MMP-2 counter-1 inactive | Thrombin FP 46 | NadD conf inactive | HNF4a DNA conf 66
